# In ChEMBL document CHEMBL4007469, “Design and synthesis of dalbergin analogues and evaluation of anti-osteoporotic activity” (Bioorg Med Chem Lett, 2017):
# Calls of active or inactive are those of the source. No cut-off for these calls is given here.
# Experiments:
# Mus musculus [1] = test: Anti-osteoporotic activity in ovariectomized postmenopausal Balb/c mouse model assessed as induction of femur bone marrow cell differentiation by measuring increase in ALP activity at 1 mg/kg, po qd via gavage for 6 weeks relative to control; format: functional
# In short: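 Ovariectomized 8-week-old female Balb/c mice given 1.0 mg/kg/day orally by gavage for 6 weeks; bone marrow cells then cultured ex vivo. ALP activity read at 405 nm; mineralized nodules stained with Alizarin Red at day 21 of culture. Mean ± SE versus OVx group.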
# [2] = Induction of osteoblast differentiation in mouse calvarial cells assessed as increase in RunX2 mRNA expression at 1 pM after 24 hrs by qRT-PCR method relative to control; format: functional, Calvarial cell
# In short: (§1)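 Mouse calvarial osteoblasts exposed to 1 pM for 24 h; BMP2, RunX2 and COL1 mRNA by quantitative PCR with GAPDH as internal control. Mean ± SE of three independent experiments versus untreated cells.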
# [3] = Induction of mineralization in mouse calvarial cells assessed as increase in COL1 mRNA expression at 1 pM after 24 hrs by qRT-PCR method relative to control; format: functional, Calvarial cell; in short: as §1
# Mus musculus [4] = test: Anti-osteoporotic activity in ovariectomized postmenopausal Balb/c mouse model assessed as improvement in micro-artchitectural parameter in tibia by measuring trabecular separation at 1 mg/kg, po qd via gavage for 6 weeks by micro CT-scan analysis (reference value: 0.387 +/- 0.038 millimeter); format: functional
# In short: (§2)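 Female Balb/c mice, 8 weeks old, ovariectomized, 6 weeks osteopenia development, then 1.0 mg/kg/day or gum acacia vehicle by oral gavage once daily for 6 weeks (sham, OVx and treated groups). Bones collected after sacrifice for micro-CT of trabecular microarchitecture (BV/TV, Tb.N, Tb.Th, Tb.Sp, SMI) and biomechanical testing of femur and vertebrae (energy, stiffness); mean ± SE versus OVx.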
# Mus musculus [5] = test: Anti-osteoporotic activity in ovariectomized postmenopausal Balb/c mouse model assessed as micro-artchitectural parameter in vertebrae by measuring bone volume fraction at 1 mg/kg, po qd via gavage for 6 weeks by micro CT-scan analysis (reference value: 13.92 +/-1.66%); format: functional; in short: as §2
# Mus musculus [6] = test: Anti-osteoporotic activity in ovariectomized postmenopausal Balb/c mouse model assessed as improvement in micro-artchitectural parameter in vertebrae by measuring trabecular thickness at 1 mg/kg, po qd via gavage for 6 weeks by micro CT-scan analysis (reference value: 0.047 +/- 0.001 millimeter); format: functional; in short: as §2
# Mus musculus [7] = test: Anti-osteoporotic activity in ovariectomized postmenopausal Balb/c mouse model assessed as improvement in micro-artchitectural parameter in vertebrae by measuring trabecular separation at 1 mg/kg, po qd via gavage for 6 weeks by micro CT-scan analysis (reference value: 0.288 +/- 0.021 millimeter); format: functional; in short: as §2
# Mus musculus [8] = test: Anti-osteoporotic activity in ovariectomized postmenopausal Balb/c mouse model assessed as increase in RunX2 gene expression in femur bone at 1 mg/kg, po qd via gavage for 6 weeks by RT-PCR method; format: functional, organism-based
# In short: (§3)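 Eight-week-old female Balb/c mice, ovariectomized and left 6 weeks for osteopenia to develop; groups sham+vehicle, OVx+vehicle, OVx+1.0 mg/kg/day, dosed once daily by oral gavage for 6 weeks in gum acacia/distilled water vehicle. Mice kept at 21°C, 12 h light/dark, chow and water ad libitum. Femoral bone mRNA or serum measured after sacrifice; mean ± SE versus OVx group.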
# Mus musculus [9] = test: Anti-osteoporotic activity in ovariectomized postmenopausal Balb/c mouse model assessed as increase in Osx gene expression in femur bone at 1 mg/kg, po qd via gavage for 6 weeks by RT-PCR method; format: functional, organism-based; in short: as §3
# Mus musculus [10] = test: Anti-osteoporotic activity in ovariectomized postmenopausal Balb/c mouse model assessed as increase in OPG gene expression in femur bone at 1 mg/kg, po qd via gavage for 6 weeks by RT-PCR method; format: functional, organism-based; in short: as §3
# Mus musculus [11] = test: Anti-osteoporotic activity in ovariectomized postmenopausal Balb/c mouse model assessed as decrease in RANKL mRNA expression at 1 mg/kg, po qd via gavage for 6 weeks by RT-PCR method; format: functional, organism-based; in short: as §3
# Mus musculus [12] = test: Osteogenic activity in Balb/c mouse drill-hole fracture model assessed as increase in aggrecan mRNA level at 1 mg/kg, po qd via gavage for 21 days by RT-PCR method
# Mus musculus [13] = test: Osteogenic activity in Balb/c mouse drill-hole fracture model assessed as bone volume fraction at 1 mg/kg, po qd via gavage for 21 days by micro-CT method (reference value: 32.924 +/- 3.806%)
# Mus musculus [14] = test: Osteogenic activity in Balb/c mouse drill-hole fracture model assessed as trabecular separation at 1 mg/kg, po qd via gavage for 21 days by micro-CT method (reference value: 0.219 +/- 0.015 millimeter)
compound,measurement,setting,value
COc1cc2oc(=O)cc(-c3ccccc3)c2cc1OCCCCCN1CCN(C)CC1,fold change (FC),Mus musculus [1],2
same,fold change (FC),[2],2
same,fold change (FC),[3],6
same,Activity,Mus musculus [4],0.294 mm
same,Activity,Mus musculus [5],23.43%
same,Activity,Mus musculus [6],0.0522 mm
same,Activity,Mus musculus [7],0.167 mm
same,Activity,Mus musculus [8],Active
same,Activity,Mus musculus [9],Active
same,Activity,Mus musculus [10],Active
same,Activity,Mus musculus [11],Active
same,Activity,Mus musculus [12],Active
same,Activity,Mus musculus [13],44.359%
same,Activity,Mus musculus [14],0.164 mm
